Measured values pooled from the literature.
Compare with care: the assays were run in different laboratories.
SIRT5: NAD-dependent protein deacylase sirtuin-5, mitochondrial (SIRT5, Homo sapiens, UniProt Q9NXA8)
CA9: Carbonic anhydrase 9 (CA9, Homo sapiens, UniProt Q16790)
EDNRB: Endothelin receptor type B (EDNRB, Homo sapiens, UniProt P24530)
Adora1: Adenosine receptor A1 (Adora1, Rattus norvegicus, UniProt P25099)
MAOB: Amine oxidase [flavin-containing] B (MAOB, Homo sapiens, UniProt P27338)
CHRM4: Muscarinic acetylcholine receptor M4 (CHRM4, Homo sapiens, UniProt P08173)

SMILES	target	assay	test system	conditions	inhibition
CN(C)C1CCN(CC#Cc2nn(C3CCCC3)c3nc(NCc4ccccc4)ncc23)C1 (centres unmarked)	Serine/threonine-protein kinase 26 (STK26, Homo sapiens, UniProt Q9P289)	enzyme activity, inhibitor, FRET		10 µM	78%
Cc1ccc(C(=O)Nc2ccc(S(=O)(=O)O)c3cc(S(=O)(=O)O)cc(S(=O)(=O)O)c23)cc1NC(=O)c1cccc(NC(=O)Nc2cccc(C(=O)Nc3cc(C(=O)Nc4ccc(S(=O)(=O)O)c5cc(S(=O)(=O)O)cc(S(=O)(=O)O)c45)ccc3C)c2)c1	SIRT5	enzyme activity, inhibitor		1 mM	> 60%
CCOC(=O)C1CSc2[nH]c(=O)sc2C1c1cn(-c2ccccc2)nc1-c1ccc(OC)cc1 (centres unmarked)	CA9	enzyme activity, inhibitor		0.1 µM	53.6%
CCN(Cc1ccccc1C(F)(F)F)C(=O)C1CCN(S(=O)(=O)c2ccc3[nH]ncc3c2)CC1	EDNRB	ligand displacement, radioligand		10 µM	8%
Oc1cccc(Nc2nc(-c3ccc(F)cc3F)cs2)c1	EDNRB	cell-free assay		10 µM	-4.3%
CCCC(C)N1CCCn2c1nc1c2c(=O)n(C)c(=O)n1C (centres unmarked)	Adora1	ligand displacement, radioligand		25 µM, cell membranes	19%
CCOC(=O)C1CSc2[nH]c(=O)sc2C1c1cn(-c2ccccc2)nc1-c1ccc(Cl)cc1 (centres unmarked)	CA9	enzyme activity, inhibitor		10 nM	12%
O=c1c2ccccc2c(Cc2ccc(Cl)cc2)nn1C1CCCNCC1 (centres unmarked)	KCNU1 (Homo sapiens, UniProt A8MYU2)	ion current, inhibitor, patch clamp	HEK293	10 µM	34%
CCOC(=O)C1CSc2[nH]c(=O)sc2C1c1cn(-c2ccccc2)nc1-c1ccc(Br)cc1 (centres unmarked)	CA9	enzyme activity, inhibitor		0.1 µM	42.2%
O=C(Nc1ccccc1Cl)c1ccc([N+](=O)[O-])cc1Cl	MAOB	enzyme activity, inhibitor		1 µM, 20 min	6%
Cc1ccc(-n2nc(C(C)(C)C)cc2NC(=O)Nc2ccc(OCCN3CCOCC3)c3ccccc23)cc1	Tyrosine-protein phosphatase non-receptor type 2 (PTPN2, Homo sapiens, UniProt P17706)	enzyme activity, inhibitor		10 µM	17%
CCOc1ccc(C(=O)Nc2ccc(OC(F)(F)F)cc2)cc1OCC	MAOB	enzyme activity, inhibitor		1 µM, 20 min	1%
CCN(CC)c1ccc(C2Nc3ccc(C(=O)c4ccccc4)cc3NC3=C2C(=O)CC(C)(C)C3)cc1 (centres unmarked)	CHRM4	ligand displacement, radioligand		10 µM	-1%
N#Cc1cc(Cn2c(N3CCCC3)nc3ccccc32)ccc1F	CHRM4	ligand displacement		10 µM	-6.19%
COc1cc(N)ccc1NC(=O)c1ccccc1	MAOB	enzyme activity, inhibitor		1 µM, 20 min	1%
Cc1ccc(C(=O)Nc2ccc(S(=O)(=O)O)c3cc(S(=O)(=O)O)cc(S(=O)(=O)O)c23)cc1NC(=O)c1cccc(NC(=O)Nc2cccc(C(=O)Nc3cc(C(=O)Nc4ccc(S(=O)(=O)O)c5cc(S(=O)(=O)O)cc(S(=O)(=O)O)c45)ccc3C)c2)c1	SIRT5	enzyme activity, inhibitor		100 µM	85%

SMILES	target	assay	test system	conditions	inhibition
CCCCCC(C)N1CCCn2c1nc1c2c(=O)n(C)c(=O)n1C (centres unmarked)	Adora1	ligand displacement, radioligand		25 µM, cell membranes	30%
O=C(Nc1ccc([N+](=O)[O-])cc1Cl)c1ccccc1	MAOB	enzyme activity, inhibitor		1 µM, 20 min	25%
C=CN1CCCn2c1nc1c2c(=O)n(C)c(=O)n1C	Adora1	ligand displacement, radioligand		25 µM, cell membranes	30%
COc1cc(-c2cc(-c3ccc(N4CCNCC4)cc3)cnc2C)cc(OC)c1OC	Dual specificity tyrosine-phosphorylation-regulated kinase 4 (DYRK4, Homo sapiens, UniProt Q9NR20)	enzyme activity, inhibitor		1 µM	1%
O=C1NC(=S)C(=Cc2cn(-c3ccccc3)nc2-c2ccc(Br)cc2)S1	CA9	enzyme activity, inhibitor		10 µM	83.7%
O=C(Nc1ccccc1)c1ccc(Cl)cc1	MAOB	enzyme activity, inhibitor		1 µM, 20 min	24%
O=C(c1ccc(Cl)cc1)N(Cc1ccccc1)C1CCCCC1	Beta-1 adrenergic receptor (ADRB1, Homo sapiens, UniProt P08588)	cell-free assay		10 µM	-27.9%
N#CC1CSc2[nH]c(=O)sc2C1c1cn(-c2ccccc2)nc1-c1ccc(Br)cc1 (centres unmarked)	CA9	enzyme activity, inhibitor		0.1 µM	60.1%
COc1cc(NC(C)=O)c(Cl)cc1C(=O)Nc1nccs1	CHRM4	cell-free assay		10 µM	16.7%
O=C(Nc1ccc(C(F)(F)F)cc1C(F)(F)F)c1cc(Cl)ccc1O	MAOB	enzyme activity, inhibitor		1 µM, 20 min	84%
C#CCN1CCCn2c1nc1c2c(=O)n(C)c(=O)n1C	Adora1	ligand displacement, radioligand		25 µM, cell membranes	46%
CCOC(=O)C1CSc2[nH]c(=O)sc2C1c1cn(-c2ccccc2)nc1-c1ccc(C)cc1 (centres unmarked)	CA9	enzyme activity, inhibitor		0.1 µM	35.5%
O=C(Nc1ccc([N+](=O)[O-])cc1Cl)c1cc2ccccc2s1	MAOB	enzyme activity, inhibitor		1 µM, 20 min	40%
Cc1ccc(-c2nn(-c3ccccc3)cc2C2c3sc(=O)[nH]c3SC3C(=O)N(c4ccccc4)C(=O)C32)cc1 (centres unmarked)	CA9	enzyme activity, inhibitor		10 µM	77.9%
CCC(C)N1CCCn2c1nc1c2c(=O)n(C)c(=O)n1C (centres unmarked)	Adora1	ligand displacement, radioligand		25 µM, cell membranes	40%
CCOc1ccc(C(=O)Nc2ccc([N+](=O)[O-])cc2Cl)cc1OCC	MAOB	enzyme activity, inhibitor		1 µM, 20 min	34%
